ChEMBL document CHEMBL1126888, “Peptide alpha-keto ester, alpha-keto amide, and alpha-keto acid inhibitors of calpains and other cysteine proteases” (J Med Chem, 1993)

Key:
Rattus norvegicus = species: Rattus norvegicus; test: Inhibitory potency against rat platelet membrane permeability at pH 7.35; assay type: functional
How it was run: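 Rat platelets from cardiac-puncture blood (citrate-EDTA), gel-filtered in HEPES-Tyrode's pH 7.35, at 10^7/mL. Preincubated 5 min at room temperature with inhibitor from DMSO stocks (2% DMSO), then given 1 μM A23187 plus 2 mM Ca for 5 min. Pellets run on SDS-PAGE and western blotted for spectrin. Densitometry of the 150/155-kDa breakdown doublet gives IC50.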

Calpain 1 = Calpain 1 (Homo sapiens, UniProt P07384); test: Inhibitory activity of alpha-keto esters towards calpain 1 at pH 8.0.; assay type: protein-complex assay
How it was run: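 Calpain I purified from human erythrocytes; calpain II from rabbit muscle. Buffer: 25 mM Tris pH 8.0, 1 mM β-mercaptoethanol, 10 mM CaCl2, up to 5% DMSO. Substrate: Suc-Leu-Tyr-AMC at 1–3 mM, 70 nM final enzyme, started with enzyme. AMC fluorescence read at ex 380 / em 460 nm. Initial rates taken at 30–60 s at room temperature, with five or more inhibitor levels and two substrate levels. Ki from Dixon plots, triplicates.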

Cathepsin B = Cathepsin B (Bos taurus, UniProt P07688); test: Inhibition of alpha-keto esters towards cathepsin B at pH 5.2
How it was run: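 Bovine cathepsin B in 20 mM sodium acetate pH 5.2, 0.5 mM dithiothreitol, 2% DMSO. Substrate Bz-Phe-Val-Arg-p-nitroanilide; p-nitroaniline release followed at 405 nm. Ki reported.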

Papain = target: T1, Papain (Carica papaya, UniProt P00784); test: Inhibitory activity of alpha-ketoesters towards papain at pH 6.0
T1 sequence (P00784 whole entry): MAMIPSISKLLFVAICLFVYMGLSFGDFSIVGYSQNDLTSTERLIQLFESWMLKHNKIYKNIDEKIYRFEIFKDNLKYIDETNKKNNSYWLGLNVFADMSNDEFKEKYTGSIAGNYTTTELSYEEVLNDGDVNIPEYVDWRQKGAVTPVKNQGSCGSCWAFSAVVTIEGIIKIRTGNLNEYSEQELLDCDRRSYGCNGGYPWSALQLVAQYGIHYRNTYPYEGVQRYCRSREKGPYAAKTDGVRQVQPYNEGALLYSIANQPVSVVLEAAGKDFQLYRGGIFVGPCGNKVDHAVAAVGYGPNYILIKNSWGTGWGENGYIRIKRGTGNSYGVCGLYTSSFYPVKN
How it was run: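 Papain in 100 mM K3PO4, 1 mM EDTA, 2.5 mM cysteine, pH 6.0, 2% DMSO. Substrate Bz-Arg-p-nitroanilide; p-nitroaniline release read at 405 nm. Ki reported.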

Chain of Calpain 1 (P04632 whole entry): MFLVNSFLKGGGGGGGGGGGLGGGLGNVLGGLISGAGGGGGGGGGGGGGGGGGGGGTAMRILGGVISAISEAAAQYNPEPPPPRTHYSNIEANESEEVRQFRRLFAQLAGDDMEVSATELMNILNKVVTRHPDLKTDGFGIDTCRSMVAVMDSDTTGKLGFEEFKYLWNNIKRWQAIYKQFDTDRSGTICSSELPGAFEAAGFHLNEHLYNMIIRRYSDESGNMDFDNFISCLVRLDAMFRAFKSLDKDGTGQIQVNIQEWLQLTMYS
Chain of Calpain 1 (P07384 whole entry): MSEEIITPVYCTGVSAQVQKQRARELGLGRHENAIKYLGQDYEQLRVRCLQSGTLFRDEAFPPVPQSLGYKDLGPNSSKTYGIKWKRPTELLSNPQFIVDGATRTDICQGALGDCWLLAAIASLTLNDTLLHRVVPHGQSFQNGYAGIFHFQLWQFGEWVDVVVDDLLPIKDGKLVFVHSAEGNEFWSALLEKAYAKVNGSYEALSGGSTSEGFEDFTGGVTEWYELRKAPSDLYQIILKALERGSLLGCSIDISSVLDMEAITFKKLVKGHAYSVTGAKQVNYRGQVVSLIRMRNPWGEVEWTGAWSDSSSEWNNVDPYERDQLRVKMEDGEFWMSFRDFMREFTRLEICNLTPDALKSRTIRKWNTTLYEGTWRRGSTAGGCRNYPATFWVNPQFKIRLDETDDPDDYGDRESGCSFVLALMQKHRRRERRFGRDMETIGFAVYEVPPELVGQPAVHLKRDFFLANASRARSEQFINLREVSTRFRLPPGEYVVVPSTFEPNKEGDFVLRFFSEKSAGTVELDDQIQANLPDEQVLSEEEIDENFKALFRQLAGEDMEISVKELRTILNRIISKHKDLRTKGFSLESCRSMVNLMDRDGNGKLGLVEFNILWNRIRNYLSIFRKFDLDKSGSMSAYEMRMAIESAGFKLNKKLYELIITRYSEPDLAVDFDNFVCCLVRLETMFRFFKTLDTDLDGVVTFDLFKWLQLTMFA

SMILES | IC50 (Rattus norvegicus) [µM] | Ki (Calpain 1) [µM] | Ki (Cathepsin B) [µM] | Ki (Papain) [µM]
CCCC(NC(=O)C(CC(C)C)NC(=O)OCc1ccccc1)C(=O)C(=O)NCC (configuration not stated) | 40 | 0.21 | 3.3 | 
CCOC(=O)C(=O)C(CC)NC(=O)C(CC(C)C)NC(=O)OCc1ccccc1 (configuration not stated) | 300 | 4.5 | 30 | 220
CCNC(=O)C(=O)C(CC)NC(=O)C(CC(C)C)NC(=O)OCc1ccccc1 (configuration not stated) | 100 | 0.25 | 2.4 | 93
CCCC(NC(=O)C(CC(C)C)NC(=O)OCc1ccccc1)C(=O)C(N)=O (configuration not stated) |  | 0.069 |  | 
CCCCOC(=O)C(=O)C(CC)NC(=O)C(CC(C)C)NC(=O)OCc1ccccc1 (configuration not stated) | 28 | 1.8 | 4 | 10
CCOC(=O)C(=O)C(CC)NC(=O)C(CC(C)C)NC(=O)CCC(C)Cc1ccccc1 (configuration not stated) |  |  | 24 | 
CCCCOC(=O)C(=O)C(Cc1ccccc1)NC(=O)C(CC(C)C)NC(=O)OCc1ccccc1 (configuration not stated) |  | 5 | 15 | 15
CCC(NC(=O)C(CC(C)C)NC(=O)OCc1ccccc1)C(=O)C(=O)N(CC)Cc1ccccc1 (configuration not stated) |  |  | > 400 | 
CCOC(=O)C(=O)[C@H](CC)NC(=O)[C@H](CC(C)C)NC(=O)[C@H](CC(C)C)NS(=O)(=O)c1ccc(C)cc1 | 30 | 33 | 69 | 
CCN(CC)C(=O)C(=O)C(Cc1ccccc1)NC(=O)C(CC(C)C)NC(=O)OCc1ccccc1 (configuration not stated) |  | 76 |  | 
CCCNC(=O)C(=O)C(Cc1ccccc1)NC(=O)C(CC(C)C)NC(=O)OCc1ccccc1 (configuration not stated) | 31 | 15 | 3 | 
CCCCNC(=O)C(=O)C(CC)NC(=O)C(CC(C)C)NC(=O)OCc1ccccc1 (configuration not stated) | 35 | 0.2 | 13 | 93
CCOC(=O)C(=O)[C@H](CC)NC(=O)[C@H](CC(C)C)NC(=O)[C@H](CC(C)C)NS(=O)(=O)c1ccc2ccccc2c1 | 100 | 16 | 25 | 
CCCC(NC(=O)C(CC(C)C)NC(=O)OCc1ccccc1)C(=O)C(=O)OCC (configuration not stated) | 100 | 1.4 | 25 | 150
CCC(NC(=O)C(CC(C)C)NC(=O)OCc1ccccc1)C(=O)C(=O)NCCCCc1ccccc1 (configuration not stated) |  | 0.32 | 1.2 | 
CCOC(=O)C(=O)C(CCSC)NC(=O)C(CC(C)C)NC(=O)OCc1ccccc1 (configuration not stated) |  | 1 | 55 | 140
CCC(NC(=O)C(CC(C)C)NC(=O)OCc1ccccc1)C(=O)C(=O)N(Cc1ccccc1)Cc1ccccc1 (configuration not stated) |  | > 5 | 31 | 
CCOC(=O)C(=O)C(CC)NC(=O)C(CC(C)C)NS(=O)(=O)c1ccc2ccccc2c1 (configuration not stated) |  |  | 19 | 
CCCCCCCCNC(=O)C(=O)C(CC)NC(=O)C(CC(C)C)NC(=O)OCc1ccccc1 (configuration not stated) | 200 | 0.32 | 2.6 | 

SMILES | IC50 (Rattus norvegicus) [µM] | Ki (Calpain 1) [µM] | Ki (Cathepsin B) [µM] | Ki (Papain) [µM]
CC(C)CC(NC(=O)OCc1ccccc1)C(=O)NC(Cc1ccccc1)C(=O)C(=O)OCc1ccccc1 (configuration not stated) |  | 3.4 | 45 | 45
CCC(NC(=O)C(CC(C)C)NC(=O)OCc1ccccc1)C(=O)C(=O)O (configuration not stated) | 100 | 0.075 | 1.5 | 13.5
CCOC(=O)C(=O)[C@H](Cc1ccccc1)NC(=O)[C@H](CC(C)C)NC(=O)[C@H](CC(C)C)NC(=O)OCc1ccccc1 |  | 1.4 | 42 | 15
CCC(NC(=O)C(CC(C)C)NC(=O)OCc1ccccc1)C(=O)C(=O)OCc1ccccc1 (configuration not stated) | 100 | 9.5 | 4 | 40
CC(C)CC(NC(=O)OCc1ccccc1)C(=O)NC(Cc1ccccc1)C(=O)C(=O)O (configuration not stated) | 100 | 0.0085 | 4.5 | 7
CCC(NC(=O)C(CC(C)C)NC(=O)OCc1ccccc1)C(=O)C(=O)N(CC)CC (configuration not stated) |  |  | 270 | 
CCCCCCCNC(=O)C(=O)C(CC)NC(=O)C(CC(C)C)NC(=O)OCc1ccccc1 (configuration not stated) |  | 0.096 | 14 | 
CCC(NC(=O)C(CC(C)C)NC(=O)OCc1ccccc1)C(=O)C(=O)NCCc1ccccc1 (configuration not stated) | 50 | 0.2 | 1.3 | 38
CCOC(=O)C(=O)C(CC)NC(=O)C(CC(C)C)NC(=O)CCCc1ccccc1 (configuration not stated) | 20 |  | 23 | 
CCOC(=O)C(=O)C(CC)NC(=O)C(CC(C)C)NC(=O)C(c1ccccc1)c1ccccc1 (configuration not stated) | > 100 | 0.1 |  | 
CCC(NC(=O)C(CC(C)C)NC(=O)OCc1ccccc1)C(=O)C(=O)NCC(C)c1ccccc1 (configuration not stated) | 27 | 0.32 |  | 
CC(C)CC(NC(=O)OCc1ccccc1)C(=O)NC(Cc1ccccc1)C(=O)C(N)=O (configuration not stated) |  | 1 | 32 | 
CCC(NC(=O)C(CC(C)C)NC(=O)OCc1ccccc1)C(=O)C(=O)NCC1CCCCC1 (configuration not stated) | 66 | 0.68 |  | 
CCCCC(NC(=O)C(CC(C)C)NC(=O)OCc1ccccc1)C(=O)C(=O)OCC (configuration not stated) | 150 | 7 | 20 | 190
CCC(NC(=O)C(CC(C)C)NC(=O)OCc1ccccc1)C(=O)C(=O)OC (configuration not stated) | 280 |  | 17 | 
CCOC(=O)C(=O)C(CC)NC(=O)C(CC(C)C)NC(=O)OCC(C)C (configuration not stated) | > 300 |  | 0.4 | 
CCOC(=O)C(=O)[C@H](CC)NC(=O)[C@H](CC(C)C)NC(=O)[C@H](CC(C)C)NC(=O)c1ccc2ccccc2c1 | 78 | 1.3 |  | 
CCC(NC(=O)C(CC(C)C)NC(=O)OCc1ccccc1)C(=O)C(=O)NCC(C)C (configuration not stated) | 28 | 4 | 4 | 
CCOC(=O)C(=O)C(CC)NC(=O)C(CC(C)C)NC(=O)CCCCc1ccccc1 (configuration not stated) |  |  | 7.5 | 

SMILES | IC50 (Rattus norvegicus) [µM] | Ki (Calpain 1) [µM] | Ki (Cathepsin B) [µM] | Ki (Papain) [µM]
CCCCCCCCCNC(=O)C(=O)C(CC)NC(=O)C(CC(C)C)NC(=O)OCc1ccccc1 (configuration not stated) |  | 0.12 | 150 | 
CC(C)CNC(=O)C(=O)C(Cc1ccccc1)NC(=O)C(CC(C)C)NC(=O)OCc1ccccc1 (configuration not stated) | 22 | 0.08 | 4 | 
CCOC(=O)C(=O)C(Cc1ccc(Cl)cc1)NC(=O)C(CC(C)C)NC(=O)OCc1ccccc1 (configuration not stated) |  | < 4 | 50 | 150
CC(C)CC(NC(=O)OCc1ccccc1)C(=O)NC(Cc1ccccc1)C(=O)C(=O)NCc1ccccc1 (configuration not stated) | > 300 |  | 4.6 | 
CCOC(=O)C(=O)C(CC)NC(=O)C(CC(C)C)NC(=O)C(CC)Oc1ccccc1 (configuration not stated) | 22 | 20 | 14 | 
CCC(NC(=O)C(CC(C)C)NC(=O)OCc1ccccc1)C(=O)C(=O)NCC(c1ccccc1)c1ccccc1 (configuration not stated) |  | 0.16 | 3 | 
CCC(=O)C(=O)[C@H](CC)NC(=O)[C@H](CC(C)C)NC(=O)[C@H](CC(C)C)NC(=O)OCc1ccccc1 | 40 | 1.8 | 22 | 
CCC(NC(=O)C(CC(C)C)NC(=O)OCc1ccccc1)C(=O)C(=O)NCCCc1ccccc1 (configuration not stated) | 100 | 0.8 | 0.2 | 
CCC(NC(=O)C(CC(C)C)NC(=O)OCc1ccccc1)C(=O)C(=O)NCc1ccccc1 (configuration not stated) | 50 | 0.2 | 1.3 | 38
COC(=O)C(=O)C(Cc1ccccc1)NC(=O)C(CC(C)C)NC(=O)OCc1ccccc1 (configuration not stated) |  |  | > 100 | 
CC(C)CC(NC(=O)OCc1ccccc1)C(=O)NC(Cc1ccccc1)C(=O)C(=O)NCCc1ccccc1 (configuration not stated) | 100 | 0.052 | 9.3 | 100
CCOC(=O)C(=O)C(Cc1ccccc1)NC(=O)C(CC(C)C)NC(=O)OCc1ccccc1 (configuration not stated) | 200 | 1.8 | 340 | 75
CCCCNC(=O)C(=O)C(Cc1ccccc1)NC(=O)C(CC(C)C)NC(=O)OCc1ccccc1 (configuration not stated) | 38 | 0.5 | 3 | 
CCC(C)NC(=O)C(=O)C(CC)NC(=O)C(CC(C)C)NC(=O)OCc1ccccc1 (configuration not stated) |  | 2 | 0.5 | 
CCC(NC(=O)C(CC(C)C)NC(=O)OCc1ccccc1)C(=O)C(N)=O (configuration not stated) | 89 | 0.28 | 3.4 | 190
CCCNC(=O)C(=O)C(CC)NC(=O)C(CC(C)C)NC(=O)OCc1ccccc1 (configuration not stated) | 70 |  | 8 | 
CCOC(=O)C(=O)C(CC)NC(=O)C(CC(C)C)NC(=O)CCc1ccccc1 (configuration not stated) | 20 | 40 | 23 | 
CCNC(=O)C(=O)C(Cc1ccccc1)NC(=O)C(CC(C)C)NC(=O)OCc1ccccc1 (configuration not stated) | 22 | 0.2 | 6 | 45
CCCCCCCCCCNC(=O)C(=O)C(CC)NC(=O)C(CC(C)C)NC(=O)OCc1ccccc1 (configuration not stated) |  |  | 5 | 
